From ChEMBL document CHEMBL1255409, “In vitro activity of ceftaroline against 623 diverse strains of anaerobic bacteria” (2010)
In brackets after ≈: the same amount, converted by molar mass.

Legend:
Format in all cases: functional
Bacteroides fragilis = test: Antimicrobial activity against Bacteroides fragilis spp. under anaerobic conditions after 44 hrs by CLSI-M11-47 protocol based agar dilution method
Method in brief: (§1)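 Reference agar dilution per CLSI M11-A7 with plates made on test day. Clinical isolates were stored at −70°C in 20% skim milk, subcultured twice, and 48-h cell paste was suspended in brucella broth to 0.5 McFarland. About 10^5 CFU/spot was applied with a Steers replicator. Plates were incubated 44 h at 37°C anaerobically. MIC was the lowest concentration giving complete inhibition or marked growth reduction versus the drug-free control.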

[1] = tested on: Parabacteroides distasonis; test: Antimicrobial activity against Bacteroides distasonis under anaerobic conditions after 44 hrs by CLSI-M11-47 protocol based agar dilution method; method in brief: as §1
Prevotella bivia = test: Antimicrobial activity against Prevotella bivia under anaerobic conditions after 44 hrs by CLSI-M11-47 protocol based agar dilution method
Method in brief: (§2)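 Clinical isolates were stored at −70°C in 20% skim milk and identified phenotypically or by partial 16S rRNA sequencing. Each strain was subcultured twice from frozen stock. Cell paste from 48-h cultures was suspended in brucella broth to a 0.5 McFarland standard. About 10^5 CFU per spot were applied by Steers replicator to agar dilution plates prepared on the day of testing. Plates were incubated 44 h at 37°C in an anaerobic chamber. MIC was taken as the lowest concentration giving complete inhibition or marked reduction of growth versus the drug-free control.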

Prevotella buccae = test: Antimicrobial activity against Prevotella buccae under anaerobic conditions after 44 hrs by CLSI-M11-47 protocol based agar dilution method; conditions: Segatella buccae; method in brief: as §2
Prevotella intermedia = test: Antimicrobial activity against Prevotella intermedia under anaerobic conditions after 44 hrs by CLSI-M11-47 protocol based agar dilution method; method in brief: as §2
Prevotella denticola = test: Antimicrobial activity against Prevotella denticola under anaerobic conditions after 44 hrs by CLSI-M11-47 protocol based agar dilution method; method in brief: as §2
Prevotella tannerae = test: Antimicrobial activity against Prevotella tannerae under anaerobic conditions after 44 hrs by CLSI-M11-47 protocol based agar dilution method; conditions: Alloprevotella tannerae; method in brief: as §2
Fusobacterium nucleatum = test: Antimicrobial activity against Fusobacterium nucleatum under anaerobic conditions after 44 hrs by CLSI-M11-47 protocol based agar dilution method; method in brief: as §2
Fusobacterium varium = test: Antimicrobial activity against Fusobacterium varium under anaerobic conditions after 44 hrs by CLSI-M11-47 protocol based agar dilution method; method in brief: as §2
Veillonella = test: Antimicrobial activity against Veillonella spp. under anaerobic conditions after 44 hrs by CLSI-M11-47 protocol based agar dilution method; method in brief: as §2
Anaerococcus prevotii = test: Antimicrobial activity against Anaerococcus prevotii under anaerobic conditions after 44 hrs by CLSI-M11-47 protocol based agar dilution method; method in brief: as §1
Parvimonas micra = test: Antimicrobial activity against Parvimonas micra under anaerobic conditions after 44 hrs by CLSI-M11-47 protocol based agar dilution method; method in brief: as §2
[2] = tested on: Peptostreptococcus anaerobius; test: Antimicrobial activity against Peptostreptococcus anaerobius under anaerobic conditions after 44 hrs by CLSI-M11-47 protocol based agar dilution method; method in brief: as §2
[3] = tested on: Peptostreptococcus stomatis; test: Antimicrobial activity against Peptostreptococcus stomatis under anaerobic conditions after 44 hrs by CLSI-M11-47 protocol based agar dilution method; method in brief: as §2
Anaerococcus murdochii = test: Antimicrobial activity against Anaerococcus murdochii under anaerobic conditions after 44 hrs by CLSI-M11-47 protocol based agar dilution method; method in brief: as §1
Gemella sanguinis = test: Antimicrobial activity against Gemella sanguinis under anaerobic conditions after 44 hrs by CLSI-M11-47 protocol based agar dilution method; method in brief: as §2
Peptoniphilus harei = test: Antimicrobial activity against Peptoniphilus harei under anaerobic conditions after 44 hrs by CLSI-M11-47 protocol based agar dilution method; method in brief: as §2
Peptoniphilus lacrimalis = test: Antimicrobial activity against Peptoniphilus lacrimalis under anaerobic conditions after 44 hrs by CLSI-M11-47 protocol based agar dilution method; method in brief: as §2
Schaalia odontolytica = test: Antimicrobial activity against Actinomyces odontolyticus under anaerobic conditions after 44 hrs by CLSI-M11-47 protocol based agar dilution method; method in brief: as §1
Propionibacterium avidum = test: Antimicrobial activity against Propionibacterium avidum under anaerobic conditions after 44 hrs by CLSI-M11-47 protocol based agar dilution method; conditions: Cutibacterium avidum; method in brief: as §2
Eubacterium contortum = test: Antimicrobial activity against Eubacterium contortum under anaerobic conditions after 44 hrs by CLSI-M11-47 protocol based agar dilution method; conditions: Faecalicatena contorta; method in brief: as §1
Eubacterium cylindroides = test: Antimicrobial activity against Eubacterium cylindroides under anaerobic conditions after 44 hrs by CLSI-M11-47 protocol based agar dilution method; conditions: Faecalitalea cylindroides; method in brief: as §1
Eubacterium saburreum = test: Antimicrobial activity against Eubacterium saburreum under anaerobic conditions after 44 hrs by CLSI-M11-47 protocol based agar dilution method; conditions: Lachnoanaerobaculum saburreum; method in brief: as §1
Solobacterium moorei = test: Antimicrobial activity against Solobacterium moorei under anaerobic conditions after 44 hrs by CLSI-M11-47 protocol based agar dilution method; method in brief: as §2
Lacticaseibacillus casei = test: Antimicrobial activity against Lactobacillus casei under anaerobic conditions after 44 hrs by CLSI-M11-47 protocol based agar dilution method; method in brief: as §2
Clostridium perfringens = test: Antimicrobial activity against Clostridium perfringens under anaerobic conditions after 44 hrs by CLSI-M11-47 protocol based agar dilution method
Thomasclavelia ramosa = test: Antimicrobial activity against Clostridium ramosum under anaerobic conditions after 44 hrs by CLSI-M11-47 protocol based agar dilution method; method in brief: as §1
[Clostridium] innocuum = Antimicrobial activity against Clostridium […] under anaerobic conditions after 44 hrs by CLSI-M11-47 protocol based agar dilution method; method in brief: as §1
Clostridium glycolicum = test: Antimicrobial activity against Clostridium glycolicum under anaerobic conditions after 44 hrs by CLSI-M11-47 protocol based agar dilution method; conditions: Terrisporobacter glycolicus; method in brief: as §1
[4] = tested on: Paeniclostridium sordellii; test: Antimicrobial activity against Clostridium sordellii under anaerobic conditions after 44 hrs by CLSI-M11-47 protocol based agar dilution method; conditions: Paraclostridium sordellii; method in brief: as §1
Lacrimispora sphenoides = test: Antimicrobial activity against Clostridium sphenoides under anaerobic conditions after 44 hrs by CLSI-M11-47 protocol based agar dilution method; method in brief: as §1
Clostridium symbiosum = test: Antimicrobial activity against Clostridium symbiosum under anaerobic conditions after 44 hrs by CLSI-M11-47 protocol based agar dilution method; method in brief: as §1

CCC[C@@H]1C[C@@H](C(=O)N[C@@H]([C@H]2O[C@H](SC)[C@H](O)[C@@H](O)[C@H]2O)[C@H](C)Cl)N(C)C1 [CLINDAMYCIN]
MIC50 (Bacteroides fragilis): 4 µg/mL (≈ 9.41 µM) | MIC90 (Bacteroides fragilis): > 128 µg/mL | MIC50 [1]: 4 µg/mL (≈ 9.41 µM) | MIC90 [1]: > 128 µg/mL | MIC50 (Prevotella bivia): ≤ 0.03 µg/mL | MIC90 (Prevotella bivia): > 128 µg/mL | MIC50 (Prevotella buccae): ≤ 0.03 µg/mL | MIC90 (Prevotella buccae): > 128 µg/mL | MIC50 (Prevotella intermedia): ≤ 0.03 µg/mL | MIC90 (Prevotella intermedia): 16 µg/mL (≈ 37.6 µM) | MIC50 (Prevotella denticola): ≤ 0.03 µg/mL | MIC90 (Prevotella denticola): 128 µg/mL (≈ 301 µM) | MIC50 (Prevotella tannerae): ≤ 0.03 µg/mL | MIC90 (Prevotella tannerae): 128 µg/mL (≈ 301 µM) | MIC50 (Fusobacterium nucleatum): 0.06 µg/mL (≈ 0.141 µM) | MIC90 (Fusobacterium nucleatum): 0.06 µg/mL (≈ 0.141 µM) | MIC50 (Fusobacterium varium): 2 µg/mL (≈ 4.71 µM) | MIC90 (Fusobacterium varium): 4 µg/mL (≈ 9.41 µM) | MIC50 (Veillonella): 0.125 µg/mL (≈ 0.294 µM) | MIC90 (Veillonella): 128 µg/mL (≈ 301 µM) | MIC50 (Anaerococcus prevotii): 0.5 µg/mL (≈ 1.18 µM) | MIC90 (Anaerococcus prevotii): 128 µg/mL (≈ 301 µM) | MIC50 (Parvimonas micra): 0.25 µg/mL (≈ 0.588 µM) | MIC90 (Parvimonas micra): 16 µg/mL (≈ 37.6 µM) | MIC50 [2]: ≤ 0.03 µg/mL | MIC90 [2]: 0.25 µg/mL (≈ 0.588 µM) | MIC50 [3]: ≤ 0.03 µg/mL | MIC90 [3]: 0.25 µg/mL (≈ 0.588 µM) | MIC50 (Anaerococcus murdochii): 0.125 µg/mL (≈ 0.294 µM) | MIC90 (Anaerococcus murdochii): 64 µg/mL (≈ 151 µM) | MIC50 (Gemella sanguinis): 0.125 µg/mL (≈ 0.294 µM) | MIC90 (Gemella sanguinis): 64 µg/mL (≈ 151 µM) | MIC50 (Peptoniphilus harei): 0.125 µg/mL (≈ 0.294 µM) | MIC90 (Peptoniphilus harei): 64 µg/mL (≈ 151 µM) | MIC50 (Peptoniphilus lacrimalis): 0.125 µg/mL (≈ 0.294 µM) | MIC90 (Peptoniphilus lacrimalis): 64 µg/mL (≈ 151 µM) | MIC50 (Schaalia odontolytica): 0.06 µg/mL (≈ 0.141 µM) | MIC90 (Schaalia odontolytica): 128 µg/mL (≈ 301 µM) | MIC50 (Propionibacterium avidum): 0.25 µg/mL (≈ 0.588 µM) | MIC90 (Propionibacterium avidum): 0.25 µg/mL (≈ 0.588 µM) | MIC50 (Eubacterium contortum): 0.06 µg/mL (≈ 0.141 µM) | MIC90 (Eubacterium contortum): 2 µg/mL (≈ 4.71 µM) | MIC50 (Eubacterium cylindroides): 0.06 µg/mL (≈ 0.141 µM) | MIC90 (Eubacterium cylindroides): 2 µg/mL (≈ 4.71 µM) | MIC50 (Eubacterium saburreum): 0.06 µg/mL (≈ 0.141 µM) | MIC90 (Eubacterium saburreum): 2 µg/mL (≈ 4.71 µM) | MIC50 (Solobacterium moorei): 0.06 µg/mL (≈ 0.141 µM) | MIC90 (Solobacterium moorei): 2 µg/mL (≈ 4.71 µM) | MIC50 (Lacticaseibacillus casei): 1 µg/mL (≈ 2.35 µM) | MIC90 (Lacticaseibacillus casei): 2 µg/mL (≈ 4.71 µM) | MIC50 (Clostridium perfringens): 0.25 µg/mL (≈ 0.588 µM) | MIC90 (Clostridium perfringens): 1 µg/mL (≈ 2.35 µM) | MIC50 (Thomasclavelia ramosa): 4 µg/mL (≈ 9.41 µM) | MIC90 (Thomasclavelia ramosa): 8 µg/mL (≈ 18.8 µM) | MIC50 ([Clostridium] innocuum): 0.5 µg/mL (≈ 1.18 µM) | MIC90 ([Clostridium] innocuum): > 128 µg/mL | MIC50 (Clostridium glycolicum): 2 µg/mL (≈ 4.71 µM) | MIC90 (Clostridium glycolicum): 128 µg/mL (≈ 301 µM) | MIC50 [4]: 2 µg/mL (≈ 4.71 µM) | MIC90 [4]: 128 µg/mL (≈ 301 µM) | MIC50 (Lacrimispora sphenoides): 2 µg/mL (≈ 4.71 µM) | MIC90 (Lacrimispora sphenoides): 128 µg/mL (≈ 301 µM) | MIC50 (Clostridium symbiosum): 2 µg/mL (≈ 4.71 µM) | MIC90 (Clostridium symbiosum): 128 µg/mL (≈ 301 µM)
